ChEMBL document CHEMBL5303300, “EUbOPEN Chemogenomics Library - Multiplex” (2023)
Several values for one entry are separate records, joined by “and”; a condition that tells them apart may be missing. Equal entries are not always repeated.

How the values were obtained:
[1] = tested on: U2OS; test: Multiplex assay against U2OS; assay type: toxicity, cell-based; conditions: human, number of replicates 2
In short: (§1)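 Compound was added to live cells that had been stained at seeding with Hoechst33342, BioTracker Green Microtubule Cytoskeleton Dye, MitoTracker Red and Annexin V Alexa Fluor 680, and imaging followed on a CQ1 microscope at 37°C and 5% CO2. CellPathfinder machine-learning gating divided cells into Hoechst high-intensity objects or normal cells, normal cells into healthy, pyknosed or fragmented nuclei, and pyknosed cells into mitotic or apoptotic. Tubulin, mitochondrial-mass and membrane-permeability phenotypes are per cents of healthy-nucleus cells.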

[2] = tested on: Fibroblast; test: Multiplex assay against human fibroblast; assay type: toxicity, cell-based; conditions: number of replicates 2; in short: as §1
[3] = 24 h, 1 µM, compound concentration 1 uM
[4] = 24 h, 10 µM, compound concentration 10 uM
[5] = 48 h, 1 µM, compound concentration 1 uM
[6] = 48 h, 10 µM, compound concentration 10 uM
[7] = 12 h, 1 µM, compound concentration 1 uM
[8] = 12 h, 10 µM, compound concentration 10 uM

CN(C)C/C=C/C(=O)Nc1cccc(S(=O)(=O)N2CCC(NC(=O)c3n[nH]cc3NC(=O)c3c(Cl)cc(Cl)cc3Cl)CC2)c1
Population Tubulin-Different-Phenotype (%) [1, 3]: 86% and 59%
Population Apoptotic (%) [1, 4]: 97%
Population Fragmented Nuclei (%) [1, 4]: 11% and 9%
Population Healthy Nuclei (%) [1, 4]: 4% and 3%
Population Hoechst High Intensity Objects (%) [1, 4]: 0% and 2%
Population Membrane Permeable-Phenotype (%) [1, 4]: 100% and 83%
Population Mitochondria Different-Phenotype (%) [1, 4]: 100% and 83%
Population Mitotic Cells (%) [1, 4]: 2%
Population Normal (%) [1, 4]: 100% and 97%
Population Pyknosed Nuclei (%) [1, 4]: 84% and 87%
Population Tubulin-Different-Phenotype (%) [1, 4]: 100%
Population Apoptotic (%) [1, 5]: 76% and 97%
Population Healthy Nuclei (%) [1, 5]: 9% and 17%
Population Hoechst High Intensity Objects (%) [1, 5]: 4% and 5%
Population Normal (%) [1, 5]: 95% and 94%
Population Pyknosed Nuclei (%) [1, 5]: 60% and 74%
Population Tubulin-Different-Phenotype (%) [1, 5]: 100% and 82%
Population Apoptotic (%) [1, 6]: 93%
Population Fragmented Nuclei (%) [1, 6]: 0% and 6%
Population Healthy Nuclei (%) [1, 6]: 23% and 10%
Population Hoechst High Intensity Objects (%) [1, 6]: 0% and 1%
Population Membrane Permeable-Phenotype (%) [1, 6]: 90% and 94%
Population Mitochondria Different-Phenotype (%) [1, 6]: 90% and 72%
Population Mitotic Cells (%) [1, 6]: 6%
Population Normal (%) [1, 6]: 100% and 98%
Population Pyknosed Nuclei (%) [1, 6]: 76% and 83%
Population Tubulin-Different-Phenotype (%) [1, 6]: 100% and 88%
Population Apoptotic (%) [2, 7]: 51% and 32%
Population Fragmented Nuclei (%) [2, 7]: 12% and 7%
Population Healthy Nuclei (%) [2, 7]: 59% and 65%
Population Hoechst High Intensity Objects (%) [2, 7]: 0% and 1%
Population Membrane Permeable-Phenotype (%) [2, 7]: 11% and 14%
Population Mitochondria Different-Phenotype (%) [2, 7]: 1% and 5%
Population Mitotic Cells (%) [2, 7]: 48% and 67%
Population Normal (%) [2, 7]: 100% and 98%
Population Pyknosed Nuclei (%) [2, 7]: 28% and 26%
Population Tubulin-Different-Phenotype (%) [2, 7]: 45% and 40%
Total Cell Count [2, 7]: 158 and 185
Population Apoptotic (%) [2, 8]: 47% and 44%
Population Fragmented Nuclei (%) [2, 8]: 28% and 26%
Population Healthy Nuclei (%) [2, 8]: 36% and 40%
Population Hoechst High Intensity Objects (%) [2, 8]: 0%
Population Membrane Permeable-Phenotype (%) [2, 8]: 18% and 10%
Population Mitochondria Different-Phenotype (%) [2, 8]: 4% and 5%
Population Mitotic Cells (%) [2, 8]: 52% and 55%
Population Normal (%) [2, 8]: 100%
Population Pyknosed Nuclei (%) [2, 8]: 34% and 32%
Population Tubulin-Different-Phenotype (%) [2, 8]: 82% and 72%
Total Cell Count [2, 8]: 243 and 248
Population Apoptotic (%) [2, 3]: 74% and 57%
Population Fragmented Nuclei (%) [2, 3]: 12% and 11%
Population Healthy Nuclei (%) [2, 3]: 62% and 63%
Population Hoechst High Intensity Objects (%) [2, 3]: 0%
Population Membrane Permeable-Phenotype (%) [2, 3]: 12% and 17%
Population Mitochondria Different-Phenotype (%) [2, 3]: 6% and 3%
Population Mitotic Cells (%) [2, 3]: 25% and 42%
Population Normal (%) [2, 3]: 100%
Population Pyknosed Nuclei (%) [2, 3]: 25%
Population Tubulin-Different-Phenotype (%) [2, 3]: 52% and 41%
Total Cell Count [2, 3]: 140 and 177
Population Apoptotic (%) [2, 4]: 73% and 77%
Population Fragmented Nuclei (%) [2, 4]: 19% and 21%
Population Healthy Nuclei (%) [2, 4]: 15% and 20%
Population Hoechst High Intensity Objects (%) [2, 4]: 0%
Population Membrane Permeable-Phenotype (%) [2, 4]: 25% and 12%
Population Mitochondria Different-Phenotype (%) [2, 4]: 25% and 21%
Population Mitotic Cells (%) [2, 4]: 26% and 22%
Population Normal (%) [2, 4]: 99% and 100%
Population Pyknosed Nuclei (%) [2, 4]: 65% and 57%
Population Tubulin-Different-Phenotype (%) [2, 4]: 80% and 74%
Total Cell Count [2, 4]: 227 and 226
Population Apoptotic (%) [2, 5]: 70% and 64%
Population Fragmented Nuclei (%) [2, 5]: 14% and 12%
Population Healthy Nuclei (%) [2, 5]: 44% and 50%
Population Hoechst High Intensity Objects (%) [2, 5]: 0%
Population Membrane Permeable-Phenotype (%) [2, 5]: 18%
Population Mitotic Cells (%) [2, 5]: 29% and 35%
Population Normal (%) [2, 5]: 100%
Population Pyknosed Nuclei (%) [2, 5]: 40% and 37%
Population Tubulin-Different-Phenotype (%) [2, 5]: 39% and 51%
Total Cell Count [2, 5]: 166 and 150
Population Apoptotic (%) [2, 6]: 91% and 94%
Population Fragmented Nuclei (%) [2, 6]: 16% and 12%
Population Healthy Nuclei (%) [2, 6]: 5% and 6%
Population Hoechst High Intensity Objects (%) [2, 6]: 1% and 0%
Population Membrane Permeable-Phenotype (%) [2, 6]: 80% and 66%
Population Mitochondria Different-Phenotype (%) [2, 6]: 10% and 0%
Population Mitotic Cells (%) [2, 6]: 8% and 5%
Population Normal (%) [2, 6]: 98% and 99%
Population Pyknosed Nuclei (%) [2, 6]: 77% and 80%
Population Tubulin-Different-Phenotype (%) [2, 6]: 70% and 66%
Total Cell Count [2, 6]: 191 and 189
